Assay results gathered from unrelated publications.
Target: Ephrin type-A receptor 7 (EPHA7, Homo sapiens, UniProt Q15375)

| SMILES | effect on | action | technique | concentration | quantity | result |
| --- | --- | --- | --- | --- | --- | --- |
| CCN(CC)CCNC(=O)c1c(C)[nH]c(/C=C2\C(=O)Nc3ccc(F)cc32)c1C | enzyme activity | inhibitor |  | 0.3 µM | inhibition | 3% |
| CC(=O)C1=C(C)N(c2cccc(C(F)(F)F)c2)C(=O)N[C@@H]1c1ccc(C#N)nc1 | cell-free assay |  | competition with immobilised ligand | 1 µM | remaining binding | 100% |
| O=C1Nc2ccc(Cl)cc2C1=Cc1cc(Cl)c(O)c(Cl)c1 | cell-free assay |  |  | 0.5 µM | remaining signal | 97.5% |
| CNC(=O)c1cc(Oc2ccc(NC(=O)Nc3ccc(Cl)c(C(F)(F)F)c3)cc2)ccn1 | enzyme activity | inhibitor |  | 0.3 µM | inhibition | 30% |
| Cc1ccc(NC(=O)c2ccc(C)c(C(F)(F)F)c2)cc1C#Cc1nn(C2CCC(O)CC2)c2ncnc(N)c12 (centres unmarked) | cell-free assay |  |  | 10 µM | remaining signal | 0% |
| Cc1sc(C(=O)NC2COC2)cc1-n1cc(NC(=O)Nc2c(F)cccc2Cl)cn1 | enzyme activity | inhibitor |  | 10 µM | remaining activity | 98.6% |
| CCN(CC)c1ccc(C2=NNC(=O)CC2C)cc1[N+](=O)[O-] (centres unmarked) | enzyme activity | inhibitor |  | 10 µM | remaining activity | 91% |
| CCCOc1ccc([C@H]2[C@H](C(=O)O)[C@@H](c3ccc4c(c3)OCO4)CN2CC(=O)Nc2c(CC)cccc2CC)cc1 | cell-free assay |  | competition with immobilised ligand | 1 µM | remaining binding | 98% |
| CNC(=O)c1cc2c(Oc3ccc(NC(=O)C4(C(=O)Nc5ccc(F)cc5)CC4)cc3)ccnc2cc1OC | enzyme activity | inhibitor | radiometric | 1 µM | inhibition | 96% |
| COc1cccc2c(NCc3ccccc3)nc(-n3c(N)nc4ccccc43)nc12 | target engagement in cells | inhibitor | chemoproteomics | 20 mM | inhibition | 2.9% |
| O=C(NCc1ncc(C(F)(F)F)cc1Cl)c1ccc2c(c1)C1(CCS(=O)(=O)CC1)[C@H](C1CC1)N2S(=O)(=O)c1ccc(F)cc1 | cell-free assay |  | competition with immobilised ligand | 1 µM | remaining binding | 100% |
| Cc1ccc(C(=O)NCc2ccsc2)cc1C#Cc1cn(C(C)C)c2ncnc(N)c12 | enzyme activity | inhibitor |  | 1 µM | activity vs control | 21% |
| CC(C)(C)c1nc(-c2cccc(NS(=O)(=O)c3c(F)cccc3F)c2F)c(-c2ccnc(N)n2)s1 | enzyme activity | inhibitor | radiometric | 1 µM | remaining activity | 102% |
| CC(C)(O)[C@H]1CC[C@H](Nc2ccc3ncc(-c4cccc(C(F)(F)F)c4)n3n2)CC1 | enzyme activity | inhibitor |  | 1 µM | remaining activity | 93.3% |
| COc1ccc2c(c1)O[C@@H](c1ccc(OC)c(OC)c1)C[C@H]2NC(=O)C1(c2ccc3c(c2)OC(F)(F)O3)CC1 | cell-free assay |  | competition with immobilised ligand | 1 µM | remaining binding | 86% |
| Cc1ccc(Nc2nccc(N(C)c3ccc4c(C)n(C)nc4c3)n2)cc1S(N)(=O)=O | enzyme activity | inhibitor |  | 10 µM | inhibition | 34% |
| C[C@@H](c1cccc(C#N)c1)n1cc(Cl)cc(C(N)=O)c1=N | cell-free assay |  | competition with immobilised ligand | 1 µM | remaining binding | 100% |
| N#CCCc1ccc2c(c1)-c1[nH]c3ccc([N+](=O)[O-])cc3c1CC(=O)N2 | cell-free assay |  |  | 0.5 µM | remaining signal | 95.3% |
| CO[C@@H](C)c1c(Nc2ccc([C@@H](N(C)C(=O)C3CCS(=O)(=O)CC3)C(F)(F)F)cc2)cnc2cc(Cl)nn12 | cell-free assay |  | competition with immobilised ligand | 1 µM | remaining binding | 87% |
| CCCS(=O)(=O)Nc1ccc(F)c(C(=O)c2c[nH]c3ncc(-c4ccc(Cl)cc4)cc23)c1F | enzyme activity | inhibitor |  | 1 µM | inhibition | < 10% |
